This is an account of results in paper PMC4234452 (Journal of Medicinal Chemistry, 2014).

Data set [1] concerns the target T1, Human Transglutaminase 3 (TG3) (Homo sapiens, UniProt Q08188).
T1 sequence (Q08188 2-467 limits assumed): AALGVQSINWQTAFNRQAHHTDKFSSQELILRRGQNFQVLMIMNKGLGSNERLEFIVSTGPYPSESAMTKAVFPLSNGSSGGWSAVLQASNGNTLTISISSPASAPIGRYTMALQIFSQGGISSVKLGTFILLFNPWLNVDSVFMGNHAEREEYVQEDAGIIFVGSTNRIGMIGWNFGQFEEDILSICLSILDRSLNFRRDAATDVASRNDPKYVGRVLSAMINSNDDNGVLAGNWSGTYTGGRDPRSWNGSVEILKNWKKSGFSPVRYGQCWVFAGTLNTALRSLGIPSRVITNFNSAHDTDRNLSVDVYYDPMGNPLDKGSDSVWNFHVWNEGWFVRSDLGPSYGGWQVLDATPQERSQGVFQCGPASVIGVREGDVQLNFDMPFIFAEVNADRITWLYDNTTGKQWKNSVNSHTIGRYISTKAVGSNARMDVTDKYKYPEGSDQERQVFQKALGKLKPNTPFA
T1 sequence (Q08188 468-693 partner limits assumed): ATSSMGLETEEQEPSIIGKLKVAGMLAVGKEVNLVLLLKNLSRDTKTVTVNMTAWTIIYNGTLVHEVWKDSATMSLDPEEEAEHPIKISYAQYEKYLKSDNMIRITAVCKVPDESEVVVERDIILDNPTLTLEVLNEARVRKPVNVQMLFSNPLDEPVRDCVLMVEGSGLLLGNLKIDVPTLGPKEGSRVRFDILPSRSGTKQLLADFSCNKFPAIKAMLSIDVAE
Put plainly: GDH-coupled transglutaminase assay, TG3. In kind it is biochemical. The settings on record: irreversible inhibition model, substrate ZQS.

Data set [2] can be described thus: Plasma concentrations after pooled oral dosing to mice. The note with it: 50 mg/kg. In kind it is in vivo. Put shortly:
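Test compounds given as mixtures by oral gavage (10 μL/g) at 50 mg/kg of each constituent to cohorts of five male CD-1 mice, 6−8 weeks old, fasted about 6 h. Blood was drawn into lithium-heparin tubes from the saphenous vein at 5 and 20 min, and by cardiac puncture at 60 min after CO2 euthanasia. Each compound's plasma concentration was quantified and plotted against time.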

A further data set has as its target T2, murine TG2 (mTG2) (Mus musculus, UniProt P21981).
T2 sequence (P21981 1-686): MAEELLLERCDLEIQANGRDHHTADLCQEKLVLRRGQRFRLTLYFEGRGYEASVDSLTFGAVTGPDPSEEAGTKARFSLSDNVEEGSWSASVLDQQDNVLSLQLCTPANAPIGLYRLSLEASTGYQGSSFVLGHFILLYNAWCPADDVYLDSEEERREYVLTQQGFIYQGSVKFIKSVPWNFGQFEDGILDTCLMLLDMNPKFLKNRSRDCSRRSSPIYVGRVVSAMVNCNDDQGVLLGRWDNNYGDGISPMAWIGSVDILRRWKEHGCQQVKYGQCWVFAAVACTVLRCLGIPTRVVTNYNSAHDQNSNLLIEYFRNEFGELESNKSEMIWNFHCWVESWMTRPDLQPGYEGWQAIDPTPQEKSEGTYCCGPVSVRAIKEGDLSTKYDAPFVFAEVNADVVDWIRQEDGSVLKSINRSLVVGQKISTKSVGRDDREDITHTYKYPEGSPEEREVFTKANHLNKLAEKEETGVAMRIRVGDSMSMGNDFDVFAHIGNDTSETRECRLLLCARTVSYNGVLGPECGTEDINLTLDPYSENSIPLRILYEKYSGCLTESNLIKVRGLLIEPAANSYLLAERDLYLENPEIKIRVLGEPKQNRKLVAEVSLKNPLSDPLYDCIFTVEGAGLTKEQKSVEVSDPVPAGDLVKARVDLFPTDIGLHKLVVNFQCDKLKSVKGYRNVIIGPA
Put plainly: GDH-coupled transglutaminase assay, murine TG2. It is filed as biochemical. The note with it: irreversible inhibition model, substrate ZQG.

For the next data set, the target named is T3, human TG1 (Homo sapiens, UniProt P22735).
T3 sequence (P22735 63-817): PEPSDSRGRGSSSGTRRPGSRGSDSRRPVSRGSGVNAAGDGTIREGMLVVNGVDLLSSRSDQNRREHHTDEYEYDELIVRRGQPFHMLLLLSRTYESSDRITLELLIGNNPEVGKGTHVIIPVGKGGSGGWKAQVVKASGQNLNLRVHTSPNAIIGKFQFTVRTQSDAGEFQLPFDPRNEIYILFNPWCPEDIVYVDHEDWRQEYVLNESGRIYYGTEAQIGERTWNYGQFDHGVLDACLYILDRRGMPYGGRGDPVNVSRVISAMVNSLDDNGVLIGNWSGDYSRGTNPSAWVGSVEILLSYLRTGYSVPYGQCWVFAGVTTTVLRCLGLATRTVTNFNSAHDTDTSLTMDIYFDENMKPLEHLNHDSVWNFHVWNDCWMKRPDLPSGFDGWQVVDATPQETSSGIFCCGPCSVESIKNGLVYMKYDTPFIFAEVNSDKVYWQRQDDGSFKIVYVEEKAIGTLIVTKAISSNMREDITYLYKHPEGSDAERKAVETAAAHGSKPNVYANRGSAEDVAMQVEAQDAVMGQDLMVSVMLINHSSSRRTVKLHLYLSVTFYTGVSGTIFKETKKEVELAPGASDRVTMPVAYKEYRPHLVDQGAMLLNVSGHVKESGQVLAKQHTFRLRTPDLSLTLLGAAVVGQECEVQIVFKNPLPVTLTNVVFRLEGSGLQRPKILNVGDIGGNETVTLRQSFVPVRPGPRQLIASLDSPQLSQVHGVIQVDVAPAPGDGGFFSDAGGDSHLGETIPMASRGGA
Put plainly: GDH-coupled transglutaminase assay, TG1. In kind it is biochemical.

A further data set concerns TG2. The settings on record: murine model of hypoxia-induced pulmonary hypertension ref 22; cited from earlier work.
The conditions of data set [3]: twice-daily, intraperitoneal, 50 mg/kg, several weeks ref 22; cited from earlier work.
A further data set deals with T4, human TG2 (Homo sapiens, UniProt P21980, V224G).
T4 sequence (P21980 1-687 V224G): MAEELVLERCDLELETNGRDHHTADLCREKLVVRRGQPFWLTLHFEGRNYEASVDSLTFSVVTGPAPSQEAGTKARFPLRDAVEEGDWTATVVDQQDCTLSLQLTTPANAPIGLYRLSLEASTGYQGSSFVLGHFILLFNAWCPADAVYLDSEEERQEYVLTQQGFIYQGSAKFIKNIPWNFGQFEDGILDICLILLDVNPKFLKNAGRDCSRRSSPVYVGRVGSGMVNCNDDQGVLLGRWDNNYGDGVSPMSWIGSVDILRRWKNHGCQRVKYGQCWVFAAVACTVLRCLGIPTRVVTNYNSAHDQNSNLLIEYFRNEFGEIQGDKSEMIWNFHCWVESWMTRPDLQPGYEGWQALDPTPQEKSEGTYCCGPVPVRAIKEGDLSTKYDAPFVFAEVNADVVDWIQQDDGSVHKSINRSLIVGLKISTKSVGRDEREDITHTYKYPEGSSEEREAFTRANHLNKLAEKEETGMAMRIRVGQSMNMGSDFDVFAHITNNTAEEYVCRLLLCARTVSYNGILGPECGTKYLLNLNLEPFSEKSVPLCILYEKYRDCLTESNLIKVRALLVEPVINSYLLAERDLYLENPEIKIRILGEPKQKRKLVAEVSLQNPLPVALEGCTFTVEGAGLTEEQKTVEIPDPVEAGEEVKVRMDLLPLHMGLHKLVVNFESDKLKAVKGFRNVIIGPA
Put plainly: GDH-coupled transglutaminase assay, TG2. In kind it is biochemical.

`O=C(NC[C@@H]1CC(Br)=NO1)[C@@H]1C[C@@H](c2ccc(O)cc2)CN1C(=O)OCc1cnc2ccccc2c1` [Compound 7e, (2S,4S)-Quinolin-3-ylmethyl 2-((((S)-3-Bromo-4,5-dihydroisoxazol-5-yl)methyl)carbamoyl)-4-(4-hydroxyphenyl)pyrrolidine-1-carboxylate]: in data set [1], the “kinh/Ki TG3” value was less than 16.7 M⁻¹ s⁻¹. In addition, the “plasma levels, fold lower than that of 4b” value in data set [2] was 3–4 fold. In addition, the “kinh/Ki mTG2” value at murine TG2 (mTG2) was 645 M⁻¹ s⁻¹.

Take `O=C(NC[C@@H]1CC(Br)=NO1)[C@@H]1CCCN1C(=O)OCc1cnc2ccccc2n1` [Compound 10l, (S)-Quinoxalin-2-ylmethyl 2-((((S)-3-Bromo-4,5-dihydroisoxazol-5-yl)methyl)carbamoyl)pyrrolidine-1-carboxylate]: the “selectivity for TG1 (over TG2)” value at human TG1 (from kinh/Ki) was 10 fold.

For the compound `O=C(NC[C@@H]1CC(Br)=NO1)[C@@H]1CCCN1C(=O)OCc1cnc2ccccc2c1` [Compound 1, (S)-Quinolin-3-ylmethyl 2-((((S)-3-Bromo-4,5-dihydroisoxazol-5-yl)methyl)carbamoyl)pyrrolidine-1-carboxylate], in the data set on TG2, the inhibitory half-life entry was “about 12 h”. Moreover, the “kinh/Ki TG3” value in data set [1] is less than 16.7 M⁻¹ s⁻¹. For the same compound, the “peak plasma concentration after oral dosing” value in data set [2] lay in the range of 2 to 3 µg/mL. Moreover, the “kinh/Ki mTG2” value on murine TG2 (mTG2) amounted to 138 M⁻¹ s⁻¹. Also, the tolerability entry in data set [3] is listed as “well tolerated”. The “kinh/Ki TG2” value at human TG2 (irreversible inhibition model, substrate ZQG, listed as ERW1041E) was 283 M⁻¹ s⁻¹. At human TG2 (relative to ERW1069), the “decrease in potency from ERW1069 to ERW1041E” value is given as 3–4 fold. Further, the “kinh/Ki TG1” value at human TG1 (irreversible inhibition model, substrate ZQS, listed as ERW1041E) turned out to be 217 M⁻¹ s⁻¹.

`O=C(NC[C@@H]1CC(Br)=NO1)[C@@H]1C[C@H](F)CN1C(=O)OCc1cnc2ccccc2c1` [Compound 4b, (2S,4S)-Quinolin-3-ylmethyl 2-((((S)-3-Bromo-4,5-dihydroisoxazol-5-yl)methyl)carbamoyl)-4-fluoropyrrolidine-1-carboxylate]: the “kinh/Ki TG3” value in data set [1] is less than 16.7 M⁻¹ s⁻¹. The “kinh/Ki mTG2” value at murine TG2 (mTG2) was determined as 117 M⁻¹ s⁻¹.

`O=C(N[C@@H]1C[C@@H](C(=O)NC[C@@H]2CC(Br)=NO2)N(C(=O)OCc2cnc3ccccc3c2)C1)c1cccnc1` [Compound 9e, (2S,4R)-Quinolin-3-ylmethyl 2-((((S)-3-Bromo-4,5-dihydroisoxazol-5-yl)methyl)carbamoyl)-4-(nicotinamido)pyrrolidine-1-carboxylate]: in data set [1], the “kinh/Ki TG3” value is less than 16.7 M⁻¹ s⁻¹. The “oral bioavailability / systemic availability (in words)” value in data set [2] was “much less bioavailable”. For the same compound, at murine TG2 (mTG2), the “kinh/Ki mTG2” value is 177 M⁻¹ s⁻¹.

`O=C(NC[C@@H]1CC(Br)=NO1)[C@@H]1C[C@@H](c2ccccc2)CN1C(=O)OCc1cnc2ccccc2c1` [Compound 7a, (2S,4S)-Quinolin-3-ylmethyl 2-((((S)-3-Bromo-4,5-dihydroisoxazol-5-yl)methyl)carbamoyl)-4-phenylpyrrolidine-1-carboxylate]: in data set [1], the “kinh/Ki TG3” value was less than 16.7 M⁻¹ s⁻¹. In addition, the “plasma levels, fold lower than that of 4b” value in data set [2] was 3–4 fold. The “kinh/Ki mTG2” value on murine TG2 (mTG2) is 423 M⁻¹ s⁻¹.

On to `C#CCOC(=O)N1CCC[C@H]1C(=O)NC[C@@H]1CC(Br)=NO1` [Compound 10b, (S)-Prop-2-yn-1-yl 2-((((S)-3-Bromo-4,5-dihydroisoxazol-5-yl)methyl)carbamoyl)pyrrolidine-1-carboxylate], for which the “selectivity for TG2 over TG1” value on human TG2 (from kinh/Ki) stood at 3 fold.

Regarding “(2S,4R)-Quinolin-3-ylmethyl 4-(Benzyloxy)-2-((((S)-3-bromo-4,5-dihydroisoxazol-5-yl)methyl)carbamoyl)pyrrolidine-1-carboxylate [Compound 5c]”, the “kinh/Ki TG3” value in data set [1] was less than 16.7 M⁻¹ s⁻¹. For the same compound, the “kinh/Ki mTG2” value on murine TG2 (mTG2) came out at 258 M⁻¹ s⁻¹.

With `O=C(N[C@@H]1C[C@@H](C(=O)NC[C@@H]2CC(Br)=NO2)N(C(=O)OCc2cnc3ccccc3c2)C1)c1ccc(O)cc1` [Compound 9d, (2S,4R)-Quinolin-3-ylmethyl 2-((((S)-3-Bromo-4,5-dihydroisoxazol-5-yl)methyl)carbamoyl)-4-(4-hydroxybenzamido)pyrrolidine-1-carboxylate], the “kinh/Ki TG3” value in data set [1] is less than 16.7 M⁻¹ s⁻¹. The “oral bioavailability / systemic availability (in words)” value in data set [2] was “much less bioavailable”. Further, on murine TG2 (mTG2), the “kinh/Ki mTG2” value stood at 157 M⁻¹ s⁻¹.

Consider `O=C(NC[C@@H]1CC(Br)=NO1)[C@@H]1C[C@@H](O)CN1C(=O)OCc1cnc2ccccc2c1` [Compound 4e, (2S,4R)-Quinolin-3-ylmethyl 2-((((S)-3-Bromo-4,5-dihydroisoxazol-5-yl)methyl)carbamoyl)-4-hydroxypyrrolidine-1-carboxylate], for which, in data set [1], the “kinh/Ki TG3” value is less than 16.7 M⁻¹ s⁻¹. Moreover, the “kinh/Ki mTG2” value on murine TG2 (mTG2) was determined as 185 M⁻¹ s⁻¹.
